ChEMBL document CHEMBL4346686, “Discovery and biological evaluation of novel androgen receptor antagonist for castration-resistant prostate cancer” (Eur J Med Chem, 2019)

Legend:
PC-3 = assay: Antiproliferative activity against human PC3 cells assessed as reduction in cell viability incubated for 6 days by CCK8 assay; type: functional, cell-based; details: PC-3, 144 h
Procedure, shortened: (§1)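 Cells seeded (2×10^4 per well for VCaP, 1–3×10^3 for the others) and compound added after 24 h as a 9-point, 3-fold serial dilution. Exposure 6 days, then CCK-8 for 1–4 h and absorbance at 450 nm. IC50 from curve fit, mean of at least two independent experiments run in duplicate.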

[1] = Antiproliferative activity against human LNCaP-AR cells assessed as reduction in cell viability incubated for 6 days by CCK8 assay; type: functional, cell-based; details: 144 h; procedure, shortened: as §1
CWR22R = assay: Antiproliferative activity against human 22Rv1 cells assessed as reduction in cell viability incubated for 6 days by CCK8 assay; type: functional, cell-based; details: 22Rv1, 144 h; procedure, shortened: as §1
VCaP = assay: Antiproliferative activity against human VCaP cells assessed as reduction in cell viability incubated for 6 days by CCK8 assay; type: functional, cell-based; details: 144 h; procedure, shortened: as §1
L02 = assay: Antiproliferative activity against human L02 cells assessed as reduction in cell viability incubated for 6 days by CCK8 assay; type: cell-based; details: L02, 144 h; procedure, shortened: as §1

SMILES	IC50 (PC-3) [µM]	IC50 [1] [µM]	IC50 (CWR22R) [µM]	IC50 (VCaP) [µM]	IC50 (L02) [µM]
CCN(c1ccc(C#N)c(Cl)c1)c1cc(-c2cccs2)ccc1C	> 30	0.38	22	–	–
CCN(c1cccc(-n2ccnc2)c1)c1ccc(C#N)c(C(F)(F)F)c1	> 30	0.58	19	> 30	–
CCN(c1cccc(-c2ccccc2)c1)c1ccc(C#N)c(Cl)c1	–	1.29	–	–	–
CCN(c1ccc(C#N)c(Cl)c1)c1cc(-n2ccnc2)ccc1C	> 30	0.32	> 30	> 30	15
CCN(c1ccc(C#N)c(Cl)c1)c1cc(-c2ccoc2)ccc1C	> 30	0.48	> 30	4.01	–
Cc1noc(C)c1-c1cccc2c1CCCN2c1ccc(C#N)c(C(F)(F)F)c1	–	1.42	–	> 30	–
N#Cc1ccc(N2CCCc3c(-c4ccncc4)cccc32)cc1C(F)(F)F	28.7	0.07	15	> 30	6.38
CCN(c1ccc(C#N)c(Cl)c1)c1cc(-c2ccncc2)ccc1C	3.58	0.48	1.03	2.9	1.73
CCN(c1ccc(C#N)c(Cl)c1)c1cc(-c2ccco2)ccc1C	> 30	0.49	> 30	> 30	–
N#Cc1ccc(N2CCc3cc(-c4cncnc4)ccc32)cc1C(F)(F)F	–	21	–	–	–
N#Cc1ccc(N2CCc3cc(-c4cccnc4)ccc3C2)cc1C(F)(F)F	–	0.76	4.79	2.53	–
N#Cc1ccc(N2CCc3cc(-c4ccncc4)ccc3C2)cc1C(F)(F)F	–	0.98	6.94	3.5	–
N#Cc1ccc(N2CCc3cc(-c4cncnc4)ccc3C2)cc1C(F)(F)F	–	1.67	–	–	–
N#Cc1ccc(N2CCc3cc(-c4cccnc4)ccc32)cc1C(F)(F)F	–	1.24	–	–	–
CCN(c1ccc(C#N)c(Cl)c1)c1cc(-n2cnc3ccccc32)ccc1C	8.16	0.39	3.04	8.56	–
CCN(c1ccc(C#N)c(Cl)c1)c1cc(-c2cnc3ccccc3c2)ccc1C	3.57	1.98	–	25.3	–
CCN(c1ccc(C#N)c(Cl)c1)c1cc(-c2ccc(F)nc2)ccc1C	> 30	0.41	16.5	> 30	–
CCN(c1ccc(C#N)c(Cl)c1)c1cc(-c2ccccc2)ccc1C	–	2.78	> 30	> 30	> 30
CCN(c1ccc(C#N)c(Cl)c1)c1cc(-n2cccn2)ccc1C	15.7	0.29	> 30	2.34	–
N#Cc1ccc(N2CCc3cc(-c4cnc5ccccc5c4)ccc3C2)cc1C(F)(F)F	25.1	0.98	25.9	> 30	–
Cn1nccc1-c1cccc2c1CCCN2c1ccc(C#N)c(C(F)(F)F)c1	9.8	0.24	10.4	> 30	–
CCN(c1ccc(C#N)c(Cl)c1)c1cc(C2=CCCCC2)ccc1C	–	2.55	–	20	–
N#Cc1ccc(N2CCc3cc(-c4cnc5ccccc5c4)ccc32)cc1C(F)(F)F	–	11.5	–	–	–
Cc1noc(C)c1-c1cccc(Oc2ccc(C#N)c(C(F)(F)F)c2)c1	–	1.67	–	–	–
CCN(c1ccc(C#N)c(C(F)(F)F)c1)c1cc(-n2ccnc2)ccc1C	> 30	0.4 to 0.56	16.3	3.92 to 30	–
CCN(c1ccncc1)c1cc(-c2c(C)noc2C)ccc1C	–	2.88	–	2.01	–
CCN(c1cccc(-c2cncnc2)c1)c1ccc(C#N)c(Cl)c1	> 30	0.36	> 30	> 30	–
CCN(c1ccc(C#N)c(Cl)c1)c1cc(-c2cn[nH]c2)ccc1C	15.3	0.7	> 30	–	–
